# Laboratory results from ChEMBL document CHEMBL4689842, “EUbOPEN Chemogenomics Library wave 1” (2021).
# System: Fibroblast
# Assay: Multiplex assay against human fibroblast
# Assay type: toxicity, cell-based
# How it was run: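 Tubulin, mitochondrial-mass and membrane-permeability phenotypes are per cents of healthy-nucleus cells. Cells were gated by CellPathfinder machine learning into Hoechst high-intensity objects or normal cells, normal cells into healthy, pyknosed or fragmented nuclei, and pyknosed cells into mitotic or apoptotic. Before that, live cells stained at seeding with Hoechst33342, BioTracker Green Microtubule Cytoskeleton Dye, MitoTracker Red and Annexin V Alexa Fluor 680 were imaged on a CQ1 microscope at 37°C and 5% CO2 after compound addition.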
# [1] = 12 h, 1 µM, compound concentration 1 uM, replicate 1
# [2] = 12 h, 1 µM, compound concentration 1 uM, replicate 2
# [3] = 12 h, 10 µM, compound concentration 10 uM, replicate 1
# [4] = 12 h, 10 µM, compound concentration 10 uM, replicate 2
# [5] = 24 h, 1 µM, compound concentration 1 uM, replicate 1
# [6] = 24 h, 1 µM, compound concentration 1 uM, replicate 2
# [7] = 24 h, 10 µM, compound concentration 10 uM, replicate 1
# [8] = 24 h, 10 µM, compound concentration 10 uM, replicate 2
# [9] = 48 h, 1 µM, compound concentration 1 uM, replicate 1
# [10] = 48 h, 1 µM, compound concentration 1 uM, replicate 2
# [11] = 48 h, 10 µM, compound concentration 10 uM, replicate 1
# [12] = 48 h, 10 µM, compound concentration 10 uM, replicate 2
smiles,measurement,setting,value
Cc1[nH]c(/C=C2\C(=O)Nc3ccc(S(=O)(=O)N(C)c4cccc(Cl)c4)cc32)c(C)c1C(=O)N1CCN(C)CC1,Population Apoptotic (%),[1],64%
same,Population Fragmented Nuclei (%),[1],25%
same,Population Healthy Nuclei (%),[1],51%
same,Population Hoechst High Intensity Objects (%),[1],8%
same,Population Membrane Permeable-Phenotype (%),[1],40%
same,Population Mitochondria Different-Phenotype (%),[1],6%
same,Population Mitotic Cells (%),[1],35%
same,Population Normal (%),[1],91%
same,Population Pyknosed Nuclei (%),[1],22%
same,Population Tubulin-Different-Phenotype (%),[1],43%
same,Total Cell Count,[1],68
same,Population Apoptotic (%),[2],100%
same,Population Fragmented Nuclei (%),[2],16%
same,Population Healthy Nuclei (%),[2],77%
same,Population Hoechst High Intensity Objects (%),[2],12%
same,Population Membrane Permeable-Phenotype (%),[2],12%
same,Population Mitochondria Different-Phenotype (%),[2],42%
same,Population Mitotic Cells (%),[2],0%
same,Population Normal (%),[2],87%
same,Population Pyknosed Nuclei (%),[2],6%
same,Population Tubulin-Different-Phenotype (%),[2],68%
same,Total Cell Count,[2],90
same,Population Apoptotic (%),[3],61%
same,Population Fragmented Nuclei (%),[3],20%
same,Population Healthy Nuclei (%),[3],61%
same,Population Hoechst High Intensity Objects (%),[3],5%
same,Population Membrane Permeable-Phenotype (%),[3],59%
same,Population Mitochondria Different-Phenotype (%),[3],13%
same,Population Mitotic Cells (%),[3],38%
same,Population Normal (%),[3],94%
same,Population Pyknosed Nuclei (%),[3],18%
same,Population Tubulin-Different-Phenotype (%),[3],93%
same,Total Cell Count,[3],76
same,Population Apoptotic (%),[4],25%
same,Population Fragmented Nuclei (%),[4],10%
same,Population Healthy Nuclei (%),[4],74%
same,Population Hoechst High Intensity Objects (%),[4],12%
same,Population Membrane Permeable-Phenotype (%),[4],40%
same,Population Mitochondria Different-Phenotype (%),[4],97%
same,Population Mitotic Cells (%),[4],75%
same,Population Normal (%),[4],87%
same,Population Pyknosed Nuclei (%),[4],16%
same,Population Tubulin-Different-Phenotype (%),[4],100%
same,Total Cell Count,[4],70
same,Population Apoptotic (%),[5],53%
same,Population Fragmented Nuclei (%),[5],22%
same,Population Healthy Nuclei (%),[5],56%
same,Population Hoechst High Intensity Objects (%),[5],3%
same,Population Membrane Permeable-Phenotype (%),[5],28%
same,Population Mitochondria Different-Phenotype (%),[5],14%
same,Population Mitotic Cells (%),[5],46%
same,Population Normal (%),[5],96%
same,Population Pyknosed Nuclei (%),[5],20%
same,Population Tubulin-Different-Phenotype (%),[5],62%
same,Total Cell Count,[5],64
same,Population Apoptotic (%),[6],100%
same,Population Fragmented Nuclei (%),[6],18%
same,Population Healthy Nuclei (%),[6],72%
same,Population Hoechst High Intensity Objects (%),[6],8%
same,Population Membrane Permeable-Phenotype (%),[6],10%
same,Population Mitochondria Different-Phenotype (%),[6],40%
same,Population Mitotic Cells (%),[6],0%
same,Population Normal (%),[6],91%
same,Population Pyknosed Nuclei (%),[6],9%
same,Population Tubulin-Different-Phenotype (%),[6],55%
same,Total Cell Count,[6],65
same,Population Apoptotic (%),[7],77%
same,Population Fragmented Nuclei (%),[7],41%
same,Population Healthy Nuclei (%),[7],46%
same,Population Hoechst High Intensity Objects (%),[7],7%
same,Population Membrane Permeable-Phenotype (%),[7],38%
same,Population Mitochondria Different-Phenotype (%),[7],50%
same,Population Mitotic Cells (%),[7],22%
same,Population Normal (%),[7],92%
same,Population Pyknosed Nuclei (%),[7],12%
same,Population Tubulin-Different-Phenotype (%),[7],97%
same,Total Cell Count,[7],79
same,Population Apoptotic (%),[8],100%
same,Population Fragmented Nuclei (%),[8],17%
same,Population Healthy Nuclei (%),[8],73%
same,Population Hoechst High Intensity Objects (%),[8],8%
same,Population Membrane Permeable-Phenotype (%),[8],84%
same,Population Mitochondria Different-Phenotype (%),[8],100%
same,Population Mitotic Cells (%),[8],0%
same,Population Normal (%),[8],91%
same,Population Pyknosed Nuclei (%),[8],9%
same,Population Tubulin-Different-Phenotype (%),[8],100%
same,Total Cell Count,[8],71
same,Population Apoptotic (%),[9],61%
same,Population Fragmented Nuclei (%),[9],30%
same,Population Healthy Nuclei (%),[9],48%
same,Population Hoechst High Intensity Objects (%),[9],11%
same,Population Membrane Permeable-Phenotype (%),[9],17%
same,Population Mitochondria Different-Phenotype (%),[9],13%
same,Population Mitotic Cells (%),[9],38%
same,Population Normal (%),[9],88%
same,Population Pyknosed Nuclei (%),[9],21%
same,Population Tubulin-Different-Phenotype (%),[9],65%
same,Total Cell Count,[9],68
same,Population Apoptotic (%),[10],50%
same,Population Fragmented Nuclei (%),[10],16%
same,Population Healthy Nuclei (%),[10],80%
same,Population Hoechst High Intensity Objects (%),[10],17%
same,Population Membrane Permeable-Phenotype (%),[10],27%
same,Population Mitochondria Different-Phenotype (%),[10],15%
same,Population Mitotic Cells (%),[10],50%
same,Population Normal (%),[10],82%
same,Population Pyknosed Nuclei (%),[10],2%
same,Population Tubulin-Different-Phenotype (%),[10],81%
same,Total Cell Count,[10],88
same,Population Apoptotic (%),[11],66%
same,Population Fragmented Nuclei (%),[11],40%
same,Population Healthy Nuclei (%),[11],37%
same,Population Hoechst High Intensity Objects (%),[11],11%
same,Population Membrane Permeable-Phenotype (%),[11],16%
same,Population Mitochondria Different-Phenotype (%),[11],76%
same,Population Mitotic Cells (%),[11],33%
same,Population Normal (%),[11],88%
same,Population Pyknosed Nuclei (%),[11],22%
same,Population Tubulin-Different-Phenotype (%),[11],100%
same,Total Cell Count,[11],76
same,Population Apoptotic (%),[12],50%
same,Population Fragmented Nuclei (%),[12],21%
same,Population Healthy Nuclei (%),[12],72%
same,Population Hoechst High Intensity Objects (%),[12],8%
same,Population Membrane Permeable-Phenotype (%),[12],25%
same,Population Mitochondria Different-Phenotype (%),[12],52%
same,Population Mitotic Cells (%),[12],50%
same,Population Normal (%),[12],91%
same,Population Pyknosed Nuclei (%),[12],6%
same,Population Tubulin-Different-Phenotype (%),[12],95%
same,Total Cell Count,[12],72
